# Test results taken from ChEMBL document CHEMBL1649151, “Urinary bactericidal activity of Doripenem versus that of levofloxacin in patients with complicated urinary tract infections or pyelonephritis” (Antimicrob Agents Chemother, 2009).
# Experiments:
# Escherichia coli [1] = assay: Antimicrobial activity against Escherichia coli 1780064 A-X isolated from patient with pyelonephritis assessed as >3-log reduction in urinary bacterial titer after 24 hrs; assay type: functional, Urine
# Summary of the method: (§1)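 Urine was collected on day 3 of i.v. therapy (steady state) over 4-h intervals from infusion start (0–4 to 20–24 h), stored at –80°C and sterile filtered. It was serially diluted twofold (1:0 up to 1:131,072) in the patient's own pre-dose drug-free urine. Microdilution used a final inoculum of 1.0 x 10^6 to 9.5 x 10^6 CFU/ml, incubated 18 h at 37°C in air. 10 µl was subcultured onto 5% blood Columbia agar for 24 h at 37°C. The bactericidal endpoint was >99.9% (>3-log) kill, reported as a reciprocal titer.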
# Staphylococcus aureus [2] = assay: Antimicrobial activity against Staphylococcus aureus 2215767-9 B-S isolated from patient with pyelonephritis assessed as >3-log reduction in urinary bacterial titer after 24 hrs; assay type: functional, Urine
# Enterococcus faecalis [3] = assay: Antimicrobial activity against Enterococcus faecalis 2215767-10 B-S isolated from patient with pyelonephritis assessed as >3-log reduction in urinary bacterial titer after 16 hrs; assay type: functional, Urine
# Summary of the method: (§2)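 Urine was collected before dosing and on day 3 of i.v. therapy (steady state), in 4-h intervals from infusion start (0–4 to 20–24 h), stored at −80°C and sterile filtered. It was serially diluted twofold (1:0 to 1:131,072) in the patient's drug-free pre-dose urine. Microdilution used an inoculum of 1.0 x 10^6–9.5 x 10^6 CFU/ml, incubated 18 h at 37°C, then subcultured 24 h on blood agar. The endpoint was >99.9% kill, reported as reciprocal titer.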
# Escherichia coli [4] = assay: Antimicrobial activity against Escherichia coli 1821386 B-D isolated from patient with pyelonephritis assessed as >3-log reduction in urinary bacterial titer after 24 hrs; assay type: functional, Urine; summary of the method: as §1
# Staphylococcus aureus [5] = assay: Antimicrobial activity against Staphylococcus aureus 2215767-9 B-S isolated from patient with pyelonephritis by Etest; assay type: functional
# Escherichia coli [6] = assay: Antimicrobial activity against Escherichia coli 1889647 B-H isolated from patient with pyelonephritis assessed as >3-log reduction in urinary bacterial titer after 24 hrs; assay type: functional, Urine; summary of the method: as §1
# Escherichia coli [7] = assay: Antimicrobial activity against Escherichia coli 1655646 A-Y isolated from patient with pyelonephritis by Etest; assay type: functional
# Enterococcus faecalis [8] = assay: Antimicrobial activity against Enterococcus faecalis 2297262-10 B-V isolated from patient with pyelonephritis assessed as >3-log reduction in urinary bacterial titer after 8 hrs; assay type: functional, Urine; summary of the method: as §2
# Staphylococcus aureus [9] = assay: Antimicrobial activity against Staphylococcus aureus 1889640 A-Z isolated from patient with pyelonephritis assessed as >3-log reduction in urinary bacterial titer after 4 hrs; assay type: functional, Urine
# Staphylococcus aureus [10] = assay: Antimicrobial activity against Staphylococcus aureus 1889640 A-Z isolated from patient with pyelonephritis assessed as >3-log reduction in urinary bacterial titer after 16 hrs; assay type: functional, Urine
# [11] = tested on: Staphylococcus epidermidis; assay: Antimicrobial activity against Staphylococcus epidermidis 1949822 B-J isolated from patient with pyelonephritis assessed as >3-log reduction in urinary bacterial titer after 16 hrs; assay type: functional, Urine
# Enterococcus faecalis [12] = assay: Antimicrobial activity against Enterococcus faecalis 2215767-10 B-S isolated from patient with pyelonephritis assessed as >3-log reduction in urinary bacterial titer after 20 hrs; assay type: functional, Urine; summary of the method: as §2
# Pseudomonas aeruginosa [13] = assay: Antimicrobial activity against Pseudomonas aeruginosa 1821383 B-E isolated from patient with pyelonephritis assessed as >3-log reduction in urinary bacterial titer after 4 hrs; assay type: functional, Urine
# Escherichia coli [14] = assay: Antimicrobial activity against Escherichia coli 1821386 B-D isolated from patient with pyelonephritis assessed as >3-log reduction in urinary bacterial titer after 20 hrs; assay type: functional, Urine; summary of the method: as §1
# Escherichia coli [15] = assay: Antimicrobial activity against Escherichia coli 1889647 B-H isolated from patient with pyelonephritis assessed as >3-log reduction in urinary bacterial titer after 8 hrs; assay type: functional, Urine; summary of the method: as §1
# [16] = tested on: Staphylococcus epidermidis; assay: Antimicrobial activity against Staphylococcus epidermidis 1949822 B-J isolated from patient with pyelonephritis assessed as >3-log reduction in urinary bacterial titer after 8 hrs; assay type: functional, Urine
# Escherichia coli [17] = assay: Antimicrobial activity against Escherichia coli 1889647 B-H isolated from patient with pyelonephritis assessed as >3-log reduction in urinary bacterial titer after 4 hrs; assay type: functional, Urine; summary of the method: as §1
# Serratia marcescens = assay: Antimicrobial activity against Serratia marcescens 2297260 B-U isolated from patient with pyelonephritis assessed as >3-log reduction in urinary bacterial titer after 8 hrs; assay type: functional, Urine
# Pseudomonas aeruginosa [18] = assay: Antimicrobial activity against Pseudomonas aeruginosa 2062713 B-Q isolated from patient with pyelonephritis assessed as >3-log reduction in urinary bacterial titer after 16 hrs; assay type: functional, Urine
# Escherichia coli [19] = assay: Antimicrobial activity against Escherichia coli 1889645 B-I isolated from patient with pyelonephritis by Etest; assay type: functional
# Escherichia coli [20] = assay: Antimicrobial activity against Escherichia coli 1821385 B-C isolated from patient with pyelonephritis assessed as >3-log reduction in urinary bacterial titer after 8 hrs; assay type: functional, Urine; summary of the method: as §1
# Escherichia coli [21] = assay: Antimicrobial activity against Escherichia coli 1889645 B-I isolated from patient with pyelonephritis assessed as >3-log reduction in urinary bacterial titer after 16 hrs; assay type: functional, Urine; summary of the method: as §1
# Escherichia coli [22] = assay: Antimicrobial activity against Escherichia coli 1889645 B-I isolated from patient with pyelonephritis assessed as >3-log reduction in urinary bacterial titer after 12 hrs; assay type: functional, Urine; summary of the method: as §1
# Enterococcus faecalis [23] = assay: Antimicrobial activity against Enterococcus faecalis 2215770 B-T isolated from patient with pyelonephritis assessed as >3-log reduction in urinary bacterial titer after 8 hrs; assay type: functional, Urine; summary of the method: as §2
# Escherichia coli [24] = assay: Antimicrobial activity against Escherichia coli 2062717 B-P isolated from patient with pyelonephritis assessed as >3-log reduction in urinary bacterial titer after 24 hrs; assay type: functional, Urine
# Escherichia coli [25] = assay: Antimicrobial activity against Escherichia coli 2062717 B-P isolated from patient with pyelonephritis assessed as >3-log reduction in urinary bacterial titer after 12 hrs; assay type: functional, Urine
# Summary of the method: (§3)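 Patient urine was collected on day 3 of i.v. therapy (steady state) over 4-h intervals after infusion start, stored at –80°C, and sterile filtered. It was twofold serially diluted (1:0 to 1:131,072) in the patient's own pre-dose drug-free urine, inoculated to 1.0 x 10^6–9.5 x 10^6 CFU/ml, and incubated for 18 h at 37°C. Subcultures were grown on blood agar for 24 h. The UBT is the reciprocal of the highest dilution giving >99.9% kill.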
# [26] = tested on: Staphylococcus haemolyticus; assay: Antimicrobial activity against Staphylococcus haemolyticus 1949819 B-M isolated from patient with pyelonephritis assessed as >3-log reduction in urinary bacterial titer after 16 hrs; assay type: functional, Urine
# Escherichia coli [27] = assay: Antimicrobial activity against Escherichia coli 1780063 B-A isolated from patient with pyelonephritis assessed as >3-log reduction in urinary bacterial titer after 20 hrs; assay type: functional, Urine; summary of the method: as §2
# Escherichia coli [28] = assay: Antimicrobial activity against Escherichia coli 1949825 B-K isolated from patient with pyelonephritis assessed as >3-log reduction in urinary bacterial titer after 16 hrs; assay type: functional, Urine; summary of the method: as §3
# Escherichia coli [29] = assay: Antimicrobial activity against Escherichia coli 1821385 B-C isolated from patient with pyelonephritis assessed as >3-log reduction in urinary bacterial titer after 4 hrs; assay type: functional, Urine; summary of the method: as §1
# Escherichia coli [30] = assay: Antimicrobial activity against Escherichia coli 1949825 B-K isolated from patient with pyelonephritis assessed as >3-log reduction in urinary bacterial titer after 4 hrs; assay type: functional, Urine; summary of the method: as §3
# [31] = T>MIC in Prevotella spp.-infected patient at 250 to 1000 mg/kg administered every 8 hrs; assay type: functional; conditions: dose mg/kg 250-1000; pooled result: one value given for 10 cell lines, strains, targets or settings
# Escherichia coli [32] = assay: Antimicrobial activity against Escherichia coli 1889646 B-F isolated from patient with pyelonephritis assessed as >3-log reduction in urinary bacterial titer after 20 hrs; assay type: functional, Urine; summary of the method: as §1
# Escherichia coli [33] = assay: Antimicrobial activity against Escherichia coli 1780063 B-A isolated from patient with pyelonephritis by Etest; assay type: functional
structure (smiles),measurement,setting,value
C[C@H]1COc2c(N3CCN(C)CC3)c(F)cc3c(=O)c(C(=O)O)cn1c23.C[C@H]1COc2c(N3CCN(C)CC3)c(F)cc3c(=O)c(C(=O)O)cn1c23.O [LEVOFLOXACIN],urinary bactericidal titer,Escherichia coli [1],128 reciprocal titer
same,urinary bactericidal titer,Staphylococcus aureus [2],0 reciprocal titer
same,urinary bactericidal titer,Enterococcus faecalis [3],0 reciprocal titer
same,urinary bactericidal titer,Escherichia coli [4],2048 reciprocal titer
same,MIC,Staphylococcus aureus [5],> 32 µg/mL
same,urinary bactericidal titer,Escherichia coli [6],256 reciprocal titer
same,MIC,Escherichia coli [7],0.047 µg/mL
same,urinary bactericidal titer,Enterococcus faecalis [8],0 reciprocal titer
same,urinary bactericidal titer,Staphylococcus aureus [9],256 reciprocal titer
same,urinary bactericidal titer,Staphylococcus aureus [10],128 reciprocal titer
same,urinary bactericidal titer,[11],4 reciprocal titer
same,Time,Enterococcus faecalis [12],0 h
same,urinary bactericidal titer,Pseudomonas aeruginosa [13],32 reciprocal titer
same,urinary bactericidal titer,Escherichia coli [14],2048 reciprocal titer
same,urinary bactericidal titer,Escherichia coli [15],2048 reciprocal titer
same,urinary bactericidal titer,[16],4 reciprocal titer
same,urinary bactericidal titer,Escherichia coli [17],2048 reciprocal titer
same,urinary bactericidal titer,Serratia marcescens,256 reciprocal titer
same,urinary bactericidal titer,Pseudomonas aeruginosa [18],4 reciprocal titer
C[C@@H](O)[C@H]1C(=O)N2C(C(=O)O)=C(S[C@@H]3CN[C@H](CNS(N)(=O)=O)C3)[C@H](C)[C@H]12 [DORIPENEM],MIC,Escherichia coli [19],0.03 µg/mL
same,urinary bactericidal titer,Escherichia coli [20],256 reciprocal titer
same,urinary bactericidal titer,Escherichia coli [21],32800 titer
same,urinary bactericidal titer,Escherichia coli [22],131000 reciprocal titer
same,urinary bactericidal titer,Enterococcus faecalis [23],512 reciprocal titer
same,urinary bactericidal titer,Escherichia coli [24],2048 reciprocal titer
same,urinary bactericidal titer,Escherichia coli [25],1024 reciprocal titer
same,urinary bactericidal titer,[26],128 reciprocal titer
same,urinary bactericidal titer,Escherichia coli [27],4096 reciprocal titer
same,urinary bactericidal titer,Escherichia coli [28],2048 reciprocal titer
same,urinary bactericidal titer,Escherichia coli [29],4096 reciprocal titer
same,urinary bactericidal titer,Escherichia coli [30],16400 reciprocal titer
same,fT>MIC,[31],35%
same,urinary bactericidal titer,Escherichia coli [32],65500
same,MIC,Escherichia coli [33],0.03 µg/mL
